In ChEMBL document CHEMBL1138602, “Discovery of sodium 6-[(5-chloro-2-{[(4-chloro-2-fluorophenyl)methyl]oxy}phenyl)methyl]-2-pyridinecarboxylate (GSK269984A) an EP(1) receptor antagonist for the treatment of inflammatory pain” (Bioorg Med Chem Lett, 2009):

What was measured:
[1] = target: T1, Prostaglandin E2 receptor EP1 subtype (Homo sapiens, UniProt P34995); assay: Displacement of [3H]PGE2 from human EP1 receptor expressed in CHO cells; type: cell-based
T1 sequence (P34995 whole entry): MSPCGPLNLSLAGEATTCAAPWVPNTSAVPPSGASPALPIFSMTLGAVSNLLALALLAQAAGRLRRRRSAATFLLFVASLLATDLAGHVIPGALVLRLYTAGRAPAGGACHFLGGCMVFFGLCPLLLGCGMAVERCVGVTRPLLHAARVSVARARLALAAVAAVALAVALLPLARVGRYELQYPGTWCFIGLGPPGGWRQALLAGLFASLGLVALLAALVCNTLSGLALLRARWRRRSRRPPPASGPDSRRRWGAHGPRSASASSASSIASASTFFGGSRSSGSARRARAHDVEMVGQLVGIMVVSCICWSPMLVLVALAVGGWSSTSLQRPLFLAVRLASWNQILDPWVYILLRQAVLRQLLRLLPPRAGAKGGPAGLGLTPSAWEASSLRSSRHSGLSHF
Method in brief: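 Radioligand binding with [3H]-PGE2 in CHO cells overexpressing human EP1 receptor. Values are the mean of at least three experiments with standard deviations.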

[2] = Metabolic stability in rat liver microsomes assessed as compound turnover after 30 mins; type: ADME, Microsome; settings: read-out: Stability
[3] = target: T1, Prostaglandin E2 receptor EP1 subtype; assay: Antagonist activity at human recombinant EP1 receptor expressed in CHO cells assessed as inhibition of PGE2-mediated intracellular calcium mobilization by FLIPR method; type: functional, cell-based
Method in brief: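 CHO cells recombinantly overexpressing human EP1 receptor; antagonism measured as block of PGE2-mediated intracellular Ca2+ mobilization. Values are the mean of at least three experiments with standard deviations.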

[4] = Metabolic stability in human liver microsomes assessed as compound turnover after 30 mins; type: ADME, Microsome; settings: read-out: Stability
Cytochrome P450 1A2 = target: T2, Cytochrome P450 1A2 (Homo sapiens, UniProt P05177); assay: Inhibition of human CYP1A2; type: ADME
T2 sequence (P05177 whole entry): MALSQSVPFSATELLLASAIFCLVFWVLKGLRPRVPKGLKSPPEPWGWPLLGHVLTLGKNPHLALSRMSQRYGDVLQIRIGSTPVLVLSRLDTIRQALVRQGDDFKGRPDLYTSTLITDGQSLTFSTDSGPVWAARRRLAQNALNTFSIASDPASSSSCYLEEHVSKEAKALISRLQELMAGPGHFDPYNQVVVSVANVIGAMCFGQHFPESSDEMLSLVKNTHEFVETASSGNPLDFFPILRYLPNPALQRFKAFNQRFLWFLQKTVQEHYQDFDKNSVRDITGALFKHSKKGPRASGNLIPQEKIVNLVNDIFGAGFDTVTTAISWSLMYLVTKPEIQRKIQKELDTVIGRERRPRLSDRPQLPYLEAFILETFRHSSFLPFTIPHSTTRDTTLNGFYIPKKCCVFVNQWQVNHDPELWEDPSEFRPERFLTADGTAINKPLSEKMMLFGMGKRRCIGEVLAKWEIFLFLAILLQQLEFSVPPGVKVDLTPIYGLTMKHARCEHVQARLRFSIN
Method in brief: (§1)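 Inhibition of metabolism of fluorometric substrates (Cypex protocol); IC50 values are the mean of three experiments ± standard deviation.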

Cytochrome P450 2D6 = Cytochrome P450 2D6 (Homo sapiens, UniProt P10635); assay: Inhibition of human CYP2D6; type: ADME; method in brief: as §1
Cytochrome P450 2C19 = Cytochrome P450 2C19 (Homo sapiens, UniProt P33261); assay: Inhibition of human CYP2C19; type: ADME; method in brief: as §1
[5] = Lipophilicity, log D at pH 7.4; type: physicochemical; settings: buffer
Cytochrome P450 2C9 = Cytochrome P450 2C9 (Homo sapiens, UniProt P11712); assay: Inhibition of human CYP2C9; type: ADME; method in brief: as §1
[6] = Drug level in blood of complete Freund's adjuvant-induced rat inflammatory pain model at 1 mg/kg, po administered after 23 hrs of adjuvant challenge measured after 1 hr; type: ADME, organism-based; set-up: dose 1 mg/kg, route oral; settings: read-out: Drug uptake
Method in brief: (§2)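 CFA rat study: oral doses of 1, 3 or 10 mg/kg given 23 h after intraplantar adjuvant, samples 1 h post-dose. Blood values are the mean from seven animals. Brain values are the mean from three animals.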

Cytochrome P450 3A4 [7] = target: T3, Cytochrome P450 3A4 (Homo sapiens, UniProt P08684); assay: Inhibition of human CYP3A4 using PPR substrate; type: ADME
[8] = Ratio of drug level in brain to blood in complete Freund's adjuvant-induced rat inflammatory pain model at 10 mg/kg, po administered after 23 hrs of adjuvant challenge measured after 1 hr; type: ADME, organism-based; set-up: dose 10 mg/kg, route oral; settings: brain and blood
Method in brief: (§3)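 Rat CFA inflammatory pain model: oral dosing at 1, 3 or 10 mg/kg 23 h after intraplantar adjuvant; blood and brain sampled 1 h post-dose from the same animal; Br:Bl ratio is the mean from three animals.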

[9] = Ratio of drug level in brain to blood in complete Freund's adjuvant-induced rat inflammatory pain model at 1 mg/kg, po administered after 23 hrs of adjuvant challenge measured after 1 hr; type: ADME, organism-based; set-up: dose 1 mg/kg, route oral; settings: brain and blood; method in brief: as §3
Cytochrome P450 3A4 [10] = target: T3, Cytochrome P450 3A4; assay: Inhibition of human CYP3A4 using DEF substrate; type: ADME
Rattus norvegicus [11] = assay: […] activity against complete Freund's adjuvant induced inflammatory pain in po dosed rat assessed as reversal of hypersensitivity post-adjuvant challenge after 1 hr; type: functional
Method in brief: (§4)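 Rats given adjuvant by intraplantar injection; oral dosing at 1, 3 and 10 mg/kg 23 h later. Hypersensitivity assessed by weight-bearing 1 h post-dose. ED50 derived across doses.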

[12] = Ratio of drug level in brain to blood in complete Freund's adjuvant-induced rat inflammatory pain model at 3 mg/kg, po administered after 23 hrs of adjuvant challenge measured after 1 hr; type: ADME, organism-based; set-up: dose 3 mg/kg, route oral; settings: brain and blood; method in brief: as §3
[13] = Drug level in blood of complete Freund's adjuvant-induced rat inflammatory pain model at 3 mg/kg, po administered after 23 hrs of adjuvant challenge measured after 1 hr; type: ADME, organism-based; set-up: dose 3 mg/kg, route oral; settings: read-out: Drug uptake; method in brief: as §2
[14] = (§5) Drug level in brain of complete Freund's adjuvant-induced rat inflammatory pain model at 10 mg/kg, po administered after 23 hrs of adjuvant challenge measured after 1 hr; type: ADME, organism-based; set-up: dose 10 mg/kg, route oral; settings: brain, read-out: Drug uptake; method in brief: as §2
[15] = Drug level in brain of complete Freund's adjuvant-induced rat inflammatory pain model at 1 mg/kg, po administered after 23 hrs of adjuvant challenge measured after 1 hr; type: ADME, organism-based; set-up: dose 1 mg/kg, route oral; settings: read-out: Drug uptake; method in brief: as §2
[16] = Drug level in brain of complete Freund's adjuvant-induced rat inflammatory pain model at 3 mg/kg, po administered after 23 hrs of adjuvant challenge measured after 1 hr; type: ADME, organism-based; set-up: dose 3 mg/kg, route oral; settings: read-out: Drug uptake; method in brief: as §2
[17] = Drug level in blood of complete Freund's adjuvant-induced rat inflammatory pain model at 10 mg/kg, po administered after 23 hrs of adjuvant challenge measured after 1 hr; type: ADME, organism-based; set-up: dose 10 mg/kg, route oral; settings: read-out: Drug uptake; method in brief: as §2
[18] = Selectivity for human recombinant EP1 receptor over DP1
Rattus norvegicus [19] = assay: […] activity against complete Freund's adjuvant-induced inflammatory pain in rat assessed as reversal of hypersensitivity at 10 mg/kg, po administered 23 hrs post-adjuvant challenge measured after 1 hr; type: functional; method in brief: as §4
Brain = assay: as §5; type: ADME, organism-based; set-up: dose 10 mg/kg, route oral; settings: in vivo, 1 h; method in brief: as §2

Chain of Cytochrome P450 2D6 (P10635 whole entry): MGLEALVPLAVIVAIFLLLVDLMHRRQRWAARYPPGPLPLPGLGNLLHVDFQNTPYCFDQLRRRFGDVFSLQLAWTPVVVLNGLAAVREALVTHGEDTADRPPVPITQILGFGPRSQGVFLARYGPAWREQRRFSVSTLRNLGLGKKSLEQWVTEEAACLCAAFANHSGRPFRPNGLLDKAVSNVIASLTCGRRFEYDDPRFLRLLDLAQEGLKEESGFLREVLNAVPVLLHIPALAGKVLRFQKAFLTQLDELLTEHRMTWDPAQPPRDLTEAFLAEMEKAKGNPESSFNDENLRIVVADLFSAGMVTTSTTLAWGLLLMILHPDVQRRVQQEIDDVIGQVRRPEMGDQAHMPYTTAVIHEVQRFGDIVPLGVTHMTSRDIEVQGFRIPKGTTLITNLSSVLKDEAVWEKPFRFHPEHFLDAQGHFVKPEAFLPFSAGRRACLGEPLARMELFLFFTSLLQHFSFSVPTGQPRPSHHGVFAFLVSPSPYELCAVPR
Chain of Cytochrome P450 2C9 (P11712 whole entry): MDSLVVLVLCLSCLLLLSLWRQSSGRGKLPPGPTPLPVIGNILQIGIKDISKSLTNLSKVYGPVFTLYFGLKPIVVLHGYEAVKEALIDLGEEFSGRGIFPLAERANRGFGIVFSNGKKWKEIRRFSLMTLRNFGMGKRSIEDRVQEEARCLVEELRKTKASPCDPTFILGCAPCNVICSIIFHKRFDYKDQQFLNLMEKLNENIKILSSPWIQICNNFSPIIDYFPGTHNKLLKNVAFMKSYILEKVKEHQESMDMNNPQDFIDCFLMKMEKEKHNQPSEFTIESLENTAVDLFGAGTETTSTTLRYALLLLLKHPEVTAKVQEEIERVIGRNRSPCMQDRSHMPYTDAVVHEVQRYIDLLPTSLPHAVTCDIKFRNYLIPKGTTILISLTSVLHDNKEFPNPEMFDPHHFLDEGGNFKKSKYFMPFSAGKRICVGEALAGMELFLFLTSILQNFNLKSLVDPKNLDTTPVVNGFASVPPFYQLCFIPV
T3 sequence (P08684 whole entry): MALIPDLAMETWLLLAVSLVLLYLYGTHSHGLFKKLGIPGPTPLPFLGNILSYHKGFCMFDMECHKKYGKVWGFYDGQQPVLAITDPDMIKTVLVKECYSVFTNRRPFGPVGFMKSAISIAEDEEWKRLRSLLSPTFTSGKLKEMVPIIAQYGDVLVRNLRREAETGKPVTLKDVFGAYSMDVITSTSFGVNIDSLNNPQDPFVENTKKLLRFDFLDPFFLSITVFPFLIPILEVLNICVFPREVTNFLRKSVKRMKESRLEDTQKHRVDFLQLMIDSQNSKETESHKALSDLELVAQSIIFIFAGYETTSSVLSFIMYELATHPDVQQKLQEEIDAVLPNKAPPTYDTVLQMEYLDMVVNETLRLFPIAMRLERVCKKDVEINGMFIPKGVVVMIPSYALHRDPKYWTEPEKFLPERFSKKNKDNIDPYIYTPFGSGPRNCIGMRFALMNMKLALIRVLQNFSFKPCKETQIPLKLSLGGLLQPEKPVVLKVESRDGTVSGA
Chain of Cytochrome P450 2C19 (P33261 whole entry): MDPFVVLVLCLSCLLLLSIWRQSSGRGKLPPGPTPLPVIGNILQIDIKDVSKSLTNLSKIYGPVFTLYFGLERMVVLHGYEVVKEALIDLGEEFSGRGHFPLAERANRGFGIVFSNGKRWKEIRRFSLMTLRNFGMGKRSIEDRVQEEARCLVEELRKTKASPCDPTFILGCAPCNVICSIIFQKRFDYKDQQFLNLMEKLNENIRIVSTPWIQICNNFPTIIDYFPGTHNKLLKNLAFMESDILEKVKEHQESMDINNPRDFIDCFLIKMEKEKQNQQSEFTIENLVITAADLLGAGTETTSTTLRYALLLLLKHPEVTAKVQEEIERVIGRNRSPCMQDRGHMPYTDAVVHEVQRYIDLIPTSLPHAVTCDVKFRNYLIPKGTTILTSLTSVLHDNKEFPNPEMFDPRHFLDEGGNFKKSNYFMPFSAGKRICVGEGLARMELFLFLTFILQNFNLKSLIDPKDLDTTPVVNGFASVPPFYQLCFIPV

With `O=C(O)c1cccc(Cc2cc(Cl)ccc2OCc2c(F)cc(F)cc2F)n1` as the molecule, how does the IC50 [1] read?
Its IC50 is 79.4 nM.

Which metabolised at 0.5 h [2] does the source give for `O=C(O)c1cccc(Cc2cc(Cl)ccc2OCc2ccc(Cl)cc2Cl)n1` here?
Its metabolised at 0.5 h is less than 15%.

And the Ki [3]?
The Ki was 25.1 nM.

What about the IC50 [1] of the same molecule?
The IC50 was 10 nM.

What about the metabolised at 0.5 h [4] of the same molecule?
Its metabolised at 0.5 h is less than 15%.

And the IC50 (Cytochrome P450 1A2)?
The IC50 was 32000 nM.

And the IC50 (Cytochrome P450 2D6)?
The IC50 was greater than 50000 nM.

And the IC50 (Cytochrome P450 2C19)?
The IC50 was greater than 50000 nM.

What about the logD [5] of the same molecule?
The logD was 2.6.

And the IC50 (Cytochrome P450 2C9)?
Its IC50 is 4800 nM.

Which IC50 [1] does the source give for `O=C(O)c1cccc(Cc2cc(Cl)ccc2OCc2ccccc2Cl)n1` here?
Its IC50 is 39.8 nM.

For `O=C([O-])c1cccc(Cc2cc(Cl)ccc2OCc2ccc(F)cc2Cl)n1.[Na+]`, which Ki [3] is on record?
Its Ki is 100 nM.

And the IC50 [1]?
The IC50 was 12.6 nM.

And the concentration at 1 h [6]?
Its concentration at 1 h is 346 nM.

And the IC50 (Cytochrome P450 3A4 [7])?
The IC50 was greater than 100000 nM.

And the Kp at 1 h [8]?
The Kp at 1 h was 0.31.

And the IC50 (Cytochrome P450 1A2)?
Its IC50 is 61000 nM.

What about the Kp at 1 h [9] of the same molecule?
Its Kp at 1 h is 0.31.

And the IC50 (Cytochrome P450 3A4 [10])?
The IC50 was 35000 nM.

And the ED50 (Rattus norvegicus [11])?
The ED50 was 5.6 mg/kg.

And the Kp at 1 h [12]?
Its Kp at 1 h is 0.3.

And the concentration at 1 h [13]?
Its concentration at 1 h is 836 nM.

What about the IC50 (Cytochrome P450 2D6) of the same molecule?
Its IC50 is greater than 100000 nM.

And the concentration at 1 h [14]?
The concentration at 1 h was 1120 nM.

And the concentration at 1 h [15]?
The concentration at 1 h was 93 nM.

And the concentration at 1 h [16]?
The concentration at 1 h was 256 nM.

And the concentration at 1 h [17]?
The concentration at 1 h was 3010 nM.

And the IC50 (Cytochrome P450 2C19)?
Its IC50 is 28000 nM.

What about the logD [5] of the same molecule?
The logD was 2.

What about the IC50 (Cytochrome P450 2C9) of the same molecule?
Its IC50 is 15000 nM.

For `O=C(O)c1cccc(Cc2cc(Cl)ccc2OCc2ccc(Cl)cc2)n1`, which IC50 [1] is on record?
The IC50 was 39.8 nM.

With `O=C(O)c1cccc(Cc2cc(Cl)ccc2OCC2CCCC2)n1` as the molecule, how does the IC50 [1] read?
The IC50 was 31.6 nM.

With `O=C(O)c1cccc(C2=C(c3cc(Cl)ccc3OCc3ccc(F)cc3F)CCC2)n1` as the molecule, how does the fold change (FC) [18] read?
The fold change (FC) was greater than 400.

What does the source list for `Cc1cc(C(=O)[O-])nn1Cc1cc(Br)ccc1OCc1ccc(Cl)cc1Cl.[Na+]`?
Activity (Rattus norvegicus [19]): 70%; IC50 [1]: 0.129 nM; Ratio (Brain): < 0.05

For `O=C(O)c1cccc(Cc2cc(Cl)ccc2OCc2ccc(F)cc2F)n1`, which IC50 [1] is on record?
The IC50 was 25.1 nM.

With `O=C(O)c1cccc(Cc2cc(Cl)ccc2OCC2CC2)n1` as the molecule, how does the IC50 [1] read?
The IC50 was 200 nM.

For `O=C(O)c1cccc(Cc2cc(Cl)ccc2OCC2CCCCC2)n1`, which IC50 [1] is on record?
Its IC50 is 100 nM.

Which IC50 [1] does the source give for `O=C(O)c1cccc(Cc2cc(Cl)ccc2OCc2ccccc2F)n1` here?
Its IC50 is 79.4 nM.

For `O=C(O)c1cccc(Cc2cc(Cl)ccc2OCc2ccc(F)cc2)n1`, which IC50 [1] is on record?
Its IC50 is 100 nM.
